Compounds with a hit are over-represented: about 2.7% of the library has one in this group of screens.
PAD4 inh – inhibitors of human PAD4 | Q9UM07 | recombinant PAD4, RCA probe fluorescence polarization | inhibition, % at 6.36 µM | 330,000 tested, 0.41% active | AID 485272;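 active means percent inhibition above a cutoff equal to the mean of all tested compounds plus 3 SD, cut at about 15% in these data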;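 further: 0% = PAD4 with RCA probe and DMSO and 100% = probe without PAD4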
PRMT1 FP inh – PRMT1 (human) inhibition, primary screen. AID 652257. 370,000 tested, 1.3% active. recombinant PRMT1, activity-based probe fluorescence polarization. inhibition, % at 2.79 µM;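 active means inhibition above about 21% made by adding two undisclosed values, limit read from the data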
GSTO1 inh – GSTO1 inhibition, counter-screen for RBBP9 inhibitors; P78417; recombinant GSTO1, activity-based probe fluorescence polarization; inhibition, % at 5.96 µM; 300,000 tested, 1.1% active; AID 1974;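 active means inhibition above the campaign mean inhibition plus 3 SD, cut at about 35% in these data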;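 further: 0% = GSTO1-1 with DMSO and 100% = wells lacking GSTO1-1 enzyme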
SIAE inh – blocks human sialic acid acetylesterase; Q9HAT2; SIAE FP-Rh probe binding, fluorescence polarization; inhibition, % at 9.66 µM; 370,000 tested, 0.69% active; AID 1053197;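 active means inhibition above a cutoff: mean of compounds within the control limits plus 3 SD of those, cut at about 17% in these data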;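 further: 0% = plate median of compound wells and 100% = probe without SIAE protein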
Target sequence (Q9HAT2 whole entry, looked up): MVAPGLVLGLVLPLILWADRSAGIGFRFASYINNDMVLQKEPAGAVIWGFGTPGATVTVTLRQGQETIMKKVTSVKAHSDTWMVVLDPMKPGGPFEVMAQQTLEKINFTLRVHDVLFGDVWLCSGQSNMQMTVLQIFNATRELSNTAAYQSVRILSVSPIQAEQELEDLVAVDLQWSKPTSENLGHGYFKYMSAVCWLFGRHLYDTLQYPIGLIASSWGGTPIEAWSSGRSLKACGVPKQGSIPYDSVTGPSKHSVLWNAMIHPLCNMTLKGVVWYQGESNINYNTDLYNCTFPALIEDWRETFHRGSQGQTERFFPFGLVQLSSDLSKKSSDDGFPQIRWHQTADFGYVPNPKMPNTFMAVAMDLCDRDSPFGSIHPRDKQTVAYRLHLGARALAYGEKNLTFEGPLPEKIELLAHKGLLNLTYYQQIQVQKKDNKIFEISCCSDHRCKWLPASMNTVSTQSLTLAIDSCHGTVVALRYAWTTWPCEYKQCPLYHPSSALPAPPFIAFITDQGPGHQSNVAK
RBBP9 inhibitor – human RBBP9 hydrolase inhibition; O75884; recombinant RBBP9, FP-Rh probe fluorescence polarization; inhibition, % at 7.94 µM; 220,000 tested, 0.2% active; AID 1515;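 active means inhibition above the campaign mean of all tested compounds plus 3 SD, cut at about 14% in these data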;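 further: plate controls were DMSO wells with RBBP9 for no effect and wells lacking RBBP9 protein for full effect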
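Measured by – fluorescence polarization · Test system – RBBP9 protein · Input – 2.5 µM RBBP9 dispensing solution, before mixing · Measure – percent inhibition from mP, scaled between DMSO and no-protein wells · Benchmarks – DMSO-treated enzyme wells and wells lacking RBBP9 · Times – preincubation 30 min plus labeling 45 min at 25 °C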
RBBP9 inh conf – human RBBP9 inhibition, confirmation. shares compounds with RBBP9 inhibitor. recombinant RBBP9, FP-Rh probe fluorescence polarization. inhibition, % at 7.94 µM. 410 tested, 36% active;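 active means inhibition above the hit cutoff derived for the primary screen, cut at about 15% in these data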;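 further: 0% = RBBP9 with DMSO and 100% = wells lacking RBBP9 protein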
Active calls of the source: *; nt = not tested or not shown.

SMILES	PAD4 inh	PRMT1 FP inh	GSTO1 inh	SIAE inh	RBBP9 inhibitor	RBBP9 inh conf
O=[N+]([O-])c1ccc(NN=Cc2ccccc2O)nc1	nt	0	nt	-2	nt	nt
O=C(O)c1ccc(NC2=Nc3cccc4cccc2c34)cc1	nt	-1	nt	2	15*	5
Cc1cc(C(=O)N/N=C/c2ccc(O)c(O)c2O)c(C)n1-c1ccccc1	nt	4	nt	15	18*	73*
COC(=O)C1CSc2[nH]c(=O)sc2C1c1ccc(O)c(OC)c1 (centres undefined)	3	2	10	-1	14*	1
CCCN1C(=O)SC(CC(=O)Nc2ccccc2)C1=O (centres undefined)	2	6	6	17	-1	nt
Cc1ccc(Cc2c(-c3ccc(C#N)cc3)nc3ccc(C)cn23)cc1	nt	5	nt	-5	nt	nt
CCOc1ccccc1NC(=O)CSc1nnc2ccc(-c3cccnc3)nn12	5	-9	6	4	15*	9
O=C(CCCSc1ccc(Cl)cc1)Nc1ccccc1O	-1	nt	3	nt	nt	nt
Cc1cc(NC(=O)Nc2cc(F)ccc2C)n(C)n1	1	nt	6	nt	nt	nt
CCN(CC)c1ccc(NC(=O)CCc2nnc3ccc(N4CCCC4)nn23)c(C)c1	-2	4	2	7	nt	nt
N#Cc1nc(-c2ccccc2F)oc1NCc1ccccc1	-5	2	-2	2	-1	nt
O=C(N/C=C/c1ccco1)Nc1cccc(Cl)c1	0	18	-9	-7	-7	nt
COc1cccc(CNc2nc3nc(C)c(Cl)c(C)n3n2)c1	-3	5	6	7	2	nt
O=C(c1ccccc1)N1CCN(c2ccc([N+](=O)[O-])cc2-n2cccc2)CC1	3	-1	1	6	14*	1
O=C1/C(=C/c2cccnc2)N=C2CCCCCN12	1	-6	3	-9	-18	nt
O=S(=O)(Nc1nc2ccccc2nc1NCc1ccco1)c1ccc(Cl)cc1	-2	10	1	-6	7	nt
O=C(NCc1ccc2[nH]c3c(c2c1)CCCC3)c1ccc(S(=O)(=O)N2CCCCC2)cc1	0	3	2	2	-12	nt
O=C(Nc1nnc([C@H]2C[C@H](O)[C@@H](CO)O2)s1)Nc1ccccc1F	nt	-2	nt	-2	nt	nt
Nc1ccccc1N1CCN(C(=O)c2ccccc2)CC1	0	1	20	0	15*	1
COc1ccccc1-n1c(SCc2cc(=O)oc3cc(O)ccc23)nc2ccccc2c1=O	-5	2	-8	-32	-15	nt
O=C(Nc1nc(-c2cccs2)c(-c2ccccc2)s1)c1ccco1	1	-1	-11	-18	-12	nt
C/C(=N/OC(=O)c1ccc(C)cc1)c1cccs1	-1	1	6	-4	16*	18*
O=C(O[C@@H]1OC2COC(=O)c3cc(O)c(O)c(O)c3-c3c(cc(O)c(O)c3O)C(=O)O[C@@H]([C@H]1O)[C@@H]2O)c1cc(O)c(O)c(O)c1	10	nt	73*	nt	19*	32*
CCCCCc1ccc(OCCCC[n+]2cccc(C)c2)c(CCCCC)c1	4	-2	18	-2	15*	0
C=CCOc1ccc(CNc2ccc3[nH]c(=O)[nH]c3c2)cc1OCC	-5	12	7	7	18*	14*
SMILES	PAD4 inh	PRMT1 FP inh	GSTO1 inh	SIAE inh	RBBP9 inhibitor	RBBP9 inh conf
Cc1ccc(S(=O)(=O)N(C)c2ccccc2)cc1	4	1	4	3	14*	-11
COc1ccc2c(c1)c1ccc3c(c1n2C)C(=O)C=CC3=O	nt	12	nt	-23	63*	71*
CCOc1cc(-c2ccc(N)c(OCC)c2)ccc1N	-3	16	6	12	16*	29*
CCc1cccc2c(SC(C)C(=O)NCC3CCCO3)nc(-c3ccccc3)nc12 (centres undefined)	4	-1	1	-12	-5	nt
O=c1c(-c2ccco2)[n+]([O-])c2ccccc2n1OCc1ccccc1F	1	2	5	-2	15*	4
COc1ccc(C2=NOC(COc3ccc4c(C)cc(=O)oc4c3)C2)c(OC)c1 (centres undefined)	0	5	-2	-3	11	nt
COc1cc(/C=N/NC(=O)CSc2ccccn2)ccc1O	-2	-1	7	-2	-5	nt
Cc1cc2ccccc2nc1SCC(=O)N1c2ccccc2CC1C (centres undefined)	2	-2	-1	4	14*	-2
COc1ccc(NC(=S)NCc2ccco2)c(OC)c1	-1	-5	1	9	17*	9
C/C(Cc1ccccc1)=N\NC(=O)CNC(=O)c1cccc(Cl)c1	6	-1	13	0	21*	-3
Cc1ccc2nc(-c3ccco3)c(Cc3ccccc3)n2c1	nt	19	nt	8	nt	nt
COc1cc(/C=N/Nc2ccc(F)cc2F)cc(OC)c1O	-7	5	30	9	17*	53*
COc1ccc(/C=N/Nc2nc(-c3ccc(C)cc3)c(NC(C)=O)s2)cc1OC	6	1	8	1	-1	nt
O=C(CC12CC3CC(CC(C3)C1)C2)N/N=C\c1ccc[nH]1	0	-3	11	0	-4	nt
C/C(=N\OC(=O)c1ccc(Cl)cc1)c1nccs1	0	-3	6	2	34*	80*
COc1cc(/C=N/NC(=O)C(N)=O)cc(OC)c1O	2	-2	14	13	11	nt
O=C(c1cccc(F)c1)N1CCN(Cc2cccc(Br)c2)CC1	-3	2	3	0	nt	nt
COc1cc(C2C(C(=O)OC(C)C)=C(C)Nc3[nH]c(=O)[nH]c(=O)c32)ccc1O (centres undefined)	-1	0	5	4	17*	5
Cc1cnc([N+](=O)[O-])n1CCOC(=O)NC(=O)c1ccccc1Cl	-4	-4	-7	0	14*	8
CCCCN(CC)CCNC(=O)C1CCCN(S(=O)(=O)c2cccc3nsnc23)C1 (centres undefined)	-1	1	6	4	nt	nt
O=S(=O)(c1ccc(F)cc1)N1CCN(Cc2cc3c(cc2Br)OCCO3)CC1	-2	-4	nt	5	nt	nt
CCCCNC(=O)c1c(C)cc(=O)oc1C	-2	-3	-3	14	16*	-2
O=C1CCSc2cccc3cccc(c23)N1	-2	1	1	-4	6	nt
COc1cccc(CNC(=O)CN(C)S(=O)(=O)c2cccc3cccnc23)c1	0	6	2	4	21*	2
O=C(CN1CCN(C(c2ccccc2)c2ccccc2)CC1)NCc1ccccc1	5	-1	-3	-1	14*	6
S=c1[nH]nc(-c2cccnc2)n1/N=C/c1ccccc1	4	-5	-1	8	-4	nt

Screening results: PubChem, The Scripps Research Institute Molecular Screening Center
